Experimental data published in ChEMBL document CHEMBL1137262, “Design and synthesis of APTCs (aminopyrrolidinetricarboxylic acids): identification of a new group III metabotropic glutamate receptor selective agonist” (Bioorg Med Chem Lett, 2006).

Columns and labels:
Format in all cases: functional, cell-based
[1] = target: Metabotropic glutamate receptor 2 (Rattus norvegicus, UniProt P31421); assay: Activity at rat mGluR2 receptor measured as intracellular calcium concentration in HEK293 cells
Method in brief: (§1)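 HEK293 cells were transfected with the indicated receptor, seeded on polyornithine-coated plates and cultured 24 h. Fluorescence (ex 485/em 525 nm) was read every 1.5 s for 60 s after compound addition. Agonism was scored versus basal signal. Dose–response curves were fitted; means of three experiments in triplicate.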

[2] = target: Metabotropic glutamate receptor 4 (Rattus norvegicus, UniProt P31423); assay: (§2) Activity at rat mGluR4 receptor measured as intracellular calcium concentration in HEK293 cells; method in brief: as §1
[3] = target: Metabotropic glutamate receptor 5 (Rattus norvegicus, UniProt P31424); assay: Activity at rat mGluR5 receptor measured as intracellular calcium concentration in HEK293 cells; method in brief: as §1
[4] = target: Metabotropic glutamate receptor 6 (Rattus norvegicus, UniProt P35349); assay: Activity at rat mGluR6 receptor measured as intracellular calcium concentration in HEK293 cells; method in brief: as §1
[5] = target: Metabotropic glutamate receptor 8 (Rattus norvegicus, UniProt P70579); assay: (§3) Activity at rat mGluR8 receptor measured as intracellular calcium concentration in HEK293 cells; method in brief: as §1
[6] = target: Metabotropic glutamate receptor 4 (Rattus norvegicus) (UniProt P31423); assay: Activity at rat mGluR4 receptor measured as intracellular calcium concentration in HEK293 cells relative to glutamate
[7] = target: Metabotropic glutamate receptor 8 (Rattus norvegicus) (UniProt P70579); assay: Activity at rat mGluR8 receptor measured as intracellular calcium concentration in HEK293 cells relative to glutamate
[8] = target: Metabotropic glutamate receptor 4 (Rattus norvegicus) (UniProt P31423); assay: Activity against rat mGluR4 receptor measured as intracellular calcium concentration in HEK293 cells at 450 uM; details: filed as agonist
[9] = target: Metabotropic glutamate receptor 8 (Rattus norvegicus) (UniProt P70579); assay: as §3; details: filed as partial agonist; method in brief: as §1
[10] = target: Metabotropic glutamate receptor 4 (Rattus norvegicus) (UniProt P31423); assay: as §2; details: filed as agonist; method in brief: as §1
[11] = target: Metabotropic glutamate receptor 1 (Rattus norvegicus, UniProt P23385); assay: Activity at rat mGluR1 receptor measured as intracellular calcium concentration in HEK293 cells; method in brief: as §1
[12] = target: Metabotropic glutamate receptor 7 (Rattus norvegicus, UniProt P35400); assay: Activity at rat mGluR7 receptor measured as intracellular calcium concentration in HEK293 cells; method in brief: as §1

Chain of Metabotropic glutamate receptor 4 (Rattus norvegicus) (P31423 whole entry): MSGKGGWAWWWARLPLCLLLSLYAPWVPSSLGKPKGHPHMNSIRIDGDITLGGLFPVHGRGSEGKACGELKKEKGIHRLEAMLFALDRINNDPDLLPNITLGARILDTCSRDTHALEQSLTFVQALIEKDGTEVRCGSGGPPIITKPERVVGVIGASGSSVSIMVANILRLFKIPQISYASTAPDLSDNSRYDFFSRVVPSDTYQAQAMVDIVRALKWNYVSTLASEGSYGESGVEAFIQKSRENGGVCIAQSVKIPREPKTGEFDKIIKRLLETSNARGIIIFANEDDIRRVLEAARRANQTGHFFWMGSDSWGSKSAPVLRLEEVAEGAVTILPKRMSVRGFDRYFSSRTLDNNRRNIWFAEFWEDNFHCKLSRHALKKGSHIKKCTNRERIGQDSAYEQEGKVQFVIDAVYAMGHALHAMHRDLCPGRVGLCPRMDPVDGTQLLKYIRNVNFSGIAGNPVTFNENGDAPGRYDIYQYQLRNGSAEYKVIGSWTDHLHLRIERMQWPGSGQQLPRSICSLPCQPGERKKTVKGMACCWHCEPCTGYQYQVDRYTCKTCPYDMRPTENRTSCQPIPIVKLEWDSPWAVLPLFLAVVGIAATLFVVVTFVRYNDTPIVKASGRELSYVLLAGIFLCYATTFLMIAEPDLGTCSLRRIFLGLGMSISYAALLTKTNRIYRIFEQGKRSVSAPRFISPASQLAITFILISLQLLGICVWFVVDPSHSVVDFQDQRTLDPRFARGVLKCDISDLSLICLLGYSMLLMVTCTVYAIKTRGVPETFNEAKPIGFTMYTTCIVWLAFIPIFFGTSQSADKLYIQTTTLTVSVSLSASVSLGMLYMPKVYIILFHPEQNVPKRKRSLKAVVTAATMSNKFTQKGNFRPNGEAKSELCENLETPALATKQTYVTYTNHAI
Chain of Metabotropic glutamate receptor 2 (P31421 whole entry): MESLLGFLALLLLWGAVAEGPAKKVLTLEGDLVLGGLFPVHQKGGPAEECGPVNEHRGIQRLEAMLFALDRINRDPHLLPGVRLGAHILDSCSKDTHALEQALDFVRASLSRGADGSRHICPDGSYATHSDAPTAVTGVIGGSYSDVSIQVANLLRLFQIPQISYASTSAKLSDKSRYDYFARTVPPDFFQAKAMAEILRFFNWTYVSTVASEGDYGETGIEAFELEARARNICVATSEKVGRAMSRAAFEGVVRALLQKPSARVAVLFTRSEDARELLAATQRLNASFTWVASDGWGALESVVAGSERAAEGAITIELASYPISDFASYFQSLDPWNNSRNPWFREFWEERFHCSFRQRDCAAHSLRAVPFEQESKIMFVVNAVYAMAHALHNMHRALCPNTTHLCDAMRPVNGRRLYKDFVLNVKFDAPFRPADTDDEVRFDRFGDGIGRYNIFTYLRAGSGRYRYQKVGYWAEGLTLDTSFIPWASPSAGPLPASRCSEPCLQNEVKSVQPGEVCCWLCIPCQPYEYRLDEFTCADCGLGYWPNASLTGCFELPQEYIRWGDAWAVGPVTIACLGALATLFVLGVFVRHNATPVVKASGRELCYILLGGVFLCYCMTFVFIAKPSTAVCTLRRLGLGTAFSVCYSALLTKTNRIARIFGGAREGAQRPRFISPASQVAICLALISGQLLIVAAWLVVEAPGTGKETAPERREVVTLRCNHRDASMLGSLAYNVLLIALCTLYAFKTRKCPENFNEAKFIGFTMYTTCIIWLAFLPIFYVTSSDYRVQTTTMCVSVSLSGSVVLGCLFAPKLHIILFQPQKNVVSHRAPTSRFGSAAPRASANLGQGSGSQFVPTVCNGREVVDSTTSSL
Chain of Metabotropic glutamate receptor 8 (Rattus norvegicus) (P70579 whole entry): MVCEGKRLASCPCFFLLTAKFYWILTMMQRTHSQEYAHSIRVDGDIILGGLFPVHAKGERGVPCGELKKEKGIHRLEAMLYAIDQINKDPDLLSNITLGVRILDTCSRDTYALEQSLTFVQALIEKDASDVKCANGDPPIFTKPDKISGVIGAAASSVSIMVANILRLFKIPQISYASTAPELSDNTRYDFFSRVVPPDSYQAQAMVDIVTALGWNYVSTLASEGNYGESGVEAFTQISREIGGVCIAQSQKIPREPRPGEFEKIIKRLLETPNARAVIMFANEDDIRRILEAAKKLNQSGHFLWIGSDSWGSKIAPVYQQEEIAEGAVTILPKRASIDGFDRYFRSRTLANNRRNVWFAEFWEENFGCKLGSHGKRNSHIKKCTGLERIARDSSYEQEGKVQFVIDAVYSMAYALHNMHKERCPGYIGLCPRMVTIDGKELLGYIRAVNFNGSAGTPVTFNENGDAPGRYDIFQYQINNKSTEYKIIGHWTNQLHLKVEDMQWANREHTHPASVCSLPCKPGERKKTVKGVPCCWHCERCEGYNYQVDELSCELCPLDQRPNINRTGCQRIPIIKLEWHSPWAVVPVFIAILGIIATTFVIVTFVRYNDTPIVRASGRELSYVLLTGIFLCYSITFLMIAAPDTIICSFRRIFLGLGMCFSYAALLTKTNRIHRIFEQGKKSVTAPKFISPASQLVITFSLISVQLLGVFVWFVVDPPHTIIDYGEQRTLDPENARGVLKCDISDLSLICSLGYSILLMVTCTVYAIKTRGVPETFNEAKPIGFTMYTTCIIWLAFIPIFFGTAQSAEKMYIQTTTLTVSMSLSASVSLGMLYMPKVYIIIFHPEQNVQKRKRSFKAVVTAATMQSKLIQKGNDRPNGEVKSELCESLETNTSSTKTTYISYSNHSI
Chain of Metabotropic glutamate receptor 8 (P70579 whole entry): as above
Chain of Metabotropic glutamate receptor 6 (P35349 whole entry): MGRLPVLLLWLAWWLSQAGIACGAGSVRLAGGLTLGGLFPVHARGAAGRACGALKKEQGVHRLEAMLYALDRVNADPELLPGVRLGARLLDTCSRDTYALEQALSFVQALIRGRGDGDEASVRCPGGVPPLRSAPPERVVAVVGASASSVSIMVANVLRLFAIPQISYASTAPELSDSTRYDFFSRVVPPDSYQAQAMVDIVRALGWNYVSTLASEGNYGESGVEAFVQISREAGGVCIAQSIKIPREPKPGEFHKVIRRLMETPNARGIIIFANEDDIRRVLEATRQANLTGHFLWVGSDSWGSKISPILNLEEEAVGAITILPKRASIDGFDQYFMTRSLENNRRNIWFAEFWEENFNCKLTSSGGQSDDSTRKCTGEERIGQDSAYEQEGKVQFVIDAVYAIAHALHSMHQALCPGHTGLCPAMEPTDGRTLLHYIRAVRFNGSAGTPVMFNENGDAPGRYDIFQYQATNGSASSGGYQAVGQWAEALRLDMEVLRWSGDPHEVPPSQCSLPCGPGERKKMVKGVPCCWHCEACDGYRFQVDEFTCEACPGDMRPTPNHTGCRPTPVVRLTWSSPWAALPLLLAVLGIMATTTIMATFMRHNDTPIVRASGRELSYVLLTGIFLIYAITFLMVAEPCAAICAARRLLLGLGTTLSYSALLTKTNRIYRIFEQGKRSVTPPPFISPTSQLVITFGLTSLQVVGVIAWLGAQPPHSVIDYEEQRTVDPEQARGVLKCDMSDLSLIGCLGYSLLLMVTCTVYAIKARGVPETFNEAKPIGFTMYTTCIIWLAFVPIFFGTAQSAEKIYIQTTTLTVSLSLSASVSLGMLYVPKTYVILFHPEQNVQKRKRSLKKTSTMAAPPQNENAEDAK
Chain of Metabotropic glutamate receptor 5 (P31424 whole entry): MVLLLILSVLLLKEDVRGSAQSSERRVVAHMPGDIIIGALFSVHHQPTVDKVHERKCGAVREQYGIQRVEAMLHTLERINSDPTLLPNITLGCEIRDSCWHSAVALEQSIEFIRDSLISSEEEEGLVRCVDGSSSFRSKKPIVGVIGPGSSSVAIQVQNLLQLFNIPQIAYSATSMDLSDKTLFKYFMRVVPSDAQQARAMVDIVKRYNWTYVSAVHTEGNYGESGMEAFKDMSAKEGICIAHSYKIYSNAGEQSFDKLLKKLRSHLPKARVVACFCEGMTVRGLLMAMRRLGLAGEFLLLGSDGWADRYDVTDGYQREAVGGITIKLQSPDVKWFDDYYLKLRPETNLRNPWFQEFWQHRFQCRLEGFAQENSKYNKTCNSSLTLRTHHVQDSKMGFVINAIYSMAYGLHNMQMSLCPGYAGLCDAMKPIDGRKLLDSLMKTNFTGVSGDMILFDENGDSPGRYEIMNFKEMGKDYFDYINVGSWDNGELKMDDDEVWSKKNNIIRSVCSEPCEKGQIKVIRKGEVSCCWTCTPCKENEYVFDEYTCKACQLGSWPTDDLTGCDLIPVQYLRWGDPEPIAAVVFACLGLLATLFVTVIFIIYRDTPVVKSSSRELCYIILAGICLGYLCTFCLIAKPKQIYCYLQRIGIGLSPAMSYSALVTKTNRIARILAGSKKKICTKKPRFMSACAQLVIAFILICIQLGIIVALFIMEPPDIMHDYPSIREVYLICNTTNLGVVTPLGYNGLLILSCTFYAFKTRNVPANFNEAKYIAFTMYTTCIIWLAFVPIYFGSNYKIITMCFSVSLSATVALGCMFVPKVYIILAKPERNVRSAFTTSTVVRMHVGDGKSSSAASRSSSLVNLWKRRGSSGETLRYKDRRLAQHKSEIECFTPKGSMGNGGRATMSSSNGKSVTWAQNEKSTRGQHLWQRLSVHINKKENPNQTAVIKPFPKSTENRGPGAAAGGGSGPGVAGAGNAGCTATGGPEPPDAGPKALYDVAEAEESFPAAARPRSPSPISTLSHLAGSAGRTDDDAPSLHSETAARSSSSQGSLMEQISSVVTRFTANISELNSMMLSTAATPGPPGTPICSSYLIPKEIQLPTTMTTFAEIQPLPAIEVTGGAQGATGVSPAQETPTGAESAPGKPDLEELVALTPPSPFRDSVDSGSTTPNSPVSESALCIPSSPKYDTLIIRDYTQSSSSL
Chain of Metabotropic glutamate receptor 4 (P31423 whole entry): as the sequence (P31423 whole entry) above

N[C@@]1(C(=O)O)C[C@@H](C(=O)O)N(C(=O)/C=C/C(=O)O)C1
EC50 [1]: > 5000 µM
EC50 [2]: 48.3 µM
EC50 [3]: > 5000 µM
EC50 [4]: 378 µM
EC50 [5]: 56.2 µM
Emax [6]: 75%
Emax [7]: 36%
Activity [8]: Agonist
Activity [9]: Partial agonist
Activity [10]: Agonist
EC50 [11]: > 5000 µM

N[C@@]1(C(=O)O)C[C@H](C(=O)O)[C@H](C(=O)O)C1
EC50 [1]: > 1000 µM
EC50 [2]: 7.2 µM
EC50 [3]: > 1000 µM
EC50 [4]: 18.4 µM
EC50 [12]: 1200 µM
EC50 [5]: 10.1 µM
